Experiments:
CT26 cells [1] = assay: Cellular uptake of FITC-labeled albumin with endocytosis inhibitors; assay type: cell-based, murine (Balb/c); details: 1 h inhibitor pretreatment, uptake after 3 h
[2] = cited from earlier work
[3] = Pharmacokinetic of single dose in serum; assay type: in vivo, Balb/c mice
In short: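 Naive BALB/c mice (n = 4 per group) received a single i.v. dose equimolar to 9 mg kg−1 oxaliplatin. Serum was sampled between 0.08 h and 336 h, and serum versus blood clot was compared at 24 h. Platinum was quantified by ICP-MS and used for concentration–time curves, AUC and terminal elimination half-life.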

CT26 tumors [4] = assay: Allograft anticancer activity experiments; assay type: in vivo; details: CT26-bearing BALB/c mice
In short: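 CT26 allografts in immune-competent BALB/c mice; test compounds and oxaliplatin given i.v. twice weekly for two weeks at doses equimolar to 9 mg kg−1 oxaliplatin. Body weight was followed. Tumor growth is reported as mean ± SEM and compared by two-way ANOVA. Overall survival was plotted as Kaplan–Meier curves and compared by log-rank test with Mantel–Cox posttest.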

CT26 tumors [5] = assay: Histological evaluation of treated tumors; assay type: in vivo, Balb/c mice; details: tumors day 12, H&E-stained
In short: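 CT26-bearing BALB/c mice dosed i.v. twice weekly for two weeks, equimolar to 9 mg kg−1 oxaliplatin. Tumors were collected on day 12, 24 h after the last dose. Apoptotic and mitotic cells were counted in H&E sections. Percentages of cleaved caspase-3-positive and Ki-67-positive cells were scored by image analysis. One-way ANOVA with Dunnett's test.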

CT26 cells [6] = assay: Cytotoxicity, MTT-based cell viability assay; set-up: species or system murine (Balb/c)
In short: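 MTT-based viability of CT26 cells after 72 h drug exposure, alone or with 100 μM ascorbic acid co-treatment. Values are means ± SD of one representative experiment run in triplicates.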

CT26 cells [7] = assay: Cellular platinum uptake determined by ICP-MS; assay type: cell-based, murine (Balb/c); details: MβCD, CHP, EIPA 1 h pretreatment, uptake after 3 h
[8] = Reduction kinetics with ascorbic acid by NMR; assay type: physicochemical; details: 100 μM, ascorbic acid 10 eq., cell-free, pD 7.4, 37°C

In the case of methyl-β-cyclodextrin [MßCD], the “impact on uptake of FITC-labeled albumin” value (CT26 cells [1]) is reported as “significantly reduced”.
For `COc1cccc2c1C(=O)c1c(O)c3c(c(O)c1C2=O)C[C@@](O)(C(=O)CO)C[C@@H]3O[C@H]1C[C@H](N)[C@H](O)[C@H](C)O1` [doxorubicin], the “concentration in blood, share of the initial amount” value ([2]; 15 min after i.v. injection) is listed as “less than 2%” and the “in vivo elimination half-life” value [2] is listed as “in the order of minutes”.
With `CCN(c1nc(N)c(C(=O)NC(=N)N)nc1Cl)C(C)C` [EIPA, 5-(N-ethyl-N-isopropyl)amiloride] the “impact on uptake of FITC-labeled albumin” value (CT26 cells [1]) was “had no impact on albumin uptake”.
In the case of `O=C1[O][Pt]2([NH][C@@H]3CCCC[C@H]3[NH]2)[O]C1=O` [oxaliplatin], the “serum concentration at first sampling time point relative to KP2156” value ([3]; 5 min, equimolar application) is reported as “drastically lower than for KP2156”, the “total clearance relative to KP2156” value ([3]; single i.v. dose) is reported as “at least one order of magnitude higher than that of KP2156” and the “terminal elimination half-life (t ½)” value ([3]; single i.v. dose equimolar to 9 mg kg−1 oxaliplatin) is reported as 32.5 h. For the same compound, the “impact on tumor growth” value (CT26 tumors [4]; i.v. twice a week for two weeks, equimolar to 9 mg kg−1 oxaliplatin) was “significant activity”, the “day at which treated tumors progressed again” value (CT26 tumors [4]; same scheme) was about 15 days and the “change of mitotic cells” value (CT26 tumors [5]) was “significant increase of mitotic cells”. For the same compound, the “impact of ascorbic acid co-treatment on activity (cell viability)” value (CT26 cells [6]; 100 μM AA, 72 h) was “no relevant impact”, the IC50 (CT26 cells [6]; after 72 h) was about 3.5 µM and the “impact of endocytosis inhibitors on cellular drug uptake” value (CT26 cells [7]) was “neither accumulation of oxaliplatin nor KP2157 were affected by endocytosis inhibition”.
In the case of `CC(=O)[O][Pt]([NH2])([Cl])([Cl])([NH]C1CCCCC1)[O]C(C)=O` [Satraplatin, satraplatin], the “time to complete reduction” value [8] is reported as under 24 h.
For `COc1cccc2c1C(=O)c1c(O)c3c(c(O)c1C2=O)C[C@@](O)(/C(CO)=N/NC(=O)CCCCCN1C(=O)C=CC1=O)C[C@@H]3O[C@H]1C[C@H](N)[C@H](O)[C@H](C)O1` [aldoxorubicin], the “in vivo elimination half-life” value [2] is given as 2.3 h and the “time at which tumor accumulation reached a plateau” value ([2]; no further increase during the next 24 h) is given as 2 h.

Reference: PMC8494022 (Chemical Science, 2021)
